# High-throughput results from PubChem BioAssay.
# Most compounds without a hit are left out; they make up all but 1.3% or so of the library.
# ASAP1 inh: inhibitors of human ASAP1 ArfGAP activity. Q9ULH1. inhibition, % at 16.5 µM. hit rate 0.19% among 360,000. ASAP1-stimulated ARF1 GTP hydrolysis, GDP FP detection; in the data active = inhibition above about 25%;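 also: 0% = vehicle with enzyme and substrate and 100% = no enzyme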
# TDP2 absorb: blocks human TDP2 phosphodiesterase activity | O95551 | recombinant TDP2, T5PNP hydrolysis, p-nitrophenol absorbance 415 nm | inhibition, % at 12.8 µM | hit rate 0.34% among 370,000 | AID 720702;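 active = inhibition above the mean of all tested compounds plus 3 SD, set per campaign, cut at about 25% in these data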;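 also: 0% = DMSO with enzyme and 100% = buffer with substrate but no TDP2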
#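 Incubation: 2 h at 37 °C; Test system: recombinant human TDP2; Quantity: enzyme 120 nM; Read-out basis: percent inhibition; Medium: 50 mM Tris-HCl pH 7.5 with Mg2+, KCl, DTT, BSA; Repeats: single replicate; Compound: 12.8 µM single point, 1% DMSO; Signal: epi absorbance; Reagent: 5 mM T5PNP chromogenic substrate; Benchmarks: no-enzyme high, DMSO-plus-enzyme low.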
# CASP6 VEID inh: inhibitors of human caspase-6 | hit rate 0.53% among 350,000 | P55212 | inhibition, % at 12.5 µM | purified caspase-6, Z-VEID-R110 cleavage fluorescence;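 active = mean inhibition across replicates at least about 35%, with every replicate also reaching that limit, limit read from the data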;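 also: 0% = median of neutral control wells and 100% = no fluorescence left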
# Target sequence (P55212 24-179 limits assumed): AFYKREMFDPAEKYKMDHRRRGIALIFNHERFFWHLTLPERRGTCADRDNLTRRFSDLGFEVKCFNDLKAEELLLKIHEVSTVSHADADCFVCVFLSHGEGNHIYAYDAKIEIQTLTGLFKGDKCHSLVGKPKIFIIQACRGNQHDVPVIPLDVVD
# Target sequence (P55212 194-293 limits assumed): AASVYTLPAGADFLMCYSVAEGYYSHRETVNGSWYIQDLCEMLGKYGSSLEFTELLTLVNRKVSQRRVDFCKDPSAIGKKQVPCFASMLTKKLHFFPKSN
# ARFGAP1 inh: rat ARFGAP1 inhibition; Q62848; Arfgap1-stimulated ARF1 GTP hydrolysis, GDP FP detection; inhibition, % at 16.5 µM; hit rate 0.26% among 360,000;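 active = inhibition above a per-plate limit, mean inhibition of low control wells plus 3 SD, cut at about 25% in these data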;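 also: 0% = DMSO wells with enzyme and 100% = wells lacking Arfgap1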
# Target sequence (Q62848 1-136 limits assumed): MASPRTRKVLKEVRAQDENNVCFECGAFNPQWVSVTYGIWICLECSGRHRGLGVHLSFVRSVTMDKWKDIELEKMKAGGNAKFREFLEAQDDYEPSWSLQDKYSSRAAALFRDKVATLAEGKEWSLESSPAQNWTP
#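 Material: truncated rat Arfgap1 GAP domain; Incubation: compound-enzyme preincubation 20 min, reaction 120 min, detection 60 min, 25 °C; Read-out: percent inhibition of Arfgap1-stimulated GTP hydrolysis; Technique: FP, GDP Alexa 633 tracer displaced from anti-GDP antibody, 620/688 nm; Controls: No-Arfgap1 wells (100%) versus DMSO full-reaction wells (0%); Replication: single well per compound.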
# LEDGF integ inh: blocks HIV-1 LEDGF/p75-dependent DNA integration | TR-FRET IN-LEDGF/p75 DNA integration, Eu/Cy5 | inhibition, % at 3.7 µM | hit rate 0.64% among 370,000 | AID 743269;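 active = inhibition above the screen-wide mean plus 3 SD, cut at about 13% in these data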;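 also: signal is the Cy5 over europium emission ratio at 671 and 618 nm; 0% = plate median of compound wells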
# ASAP1 GAP conf: ASAP1 inhibition confirmed; shares compounds with ASAP1 inh; ASAP1-stimulated Arf1 GTPase, GDP fluorescence polarization; inhibition, % at 16.5 µM; hit rate 37% among 620; AID 624431;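 active = mean inhibition over triplicates exceeds the hit threshold derived for the earlier primary screening run, cut at about 25% in these data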
# An asterisk follows results filed as active; . = not tested or not shown.
SMILES,ASAP1 inh,TDP2 absorb,CASP6 VEID inh,ARFGAP1 inh,LEDGF integ inh,others
CCc1cc(=O)oc2cc(C)c(CN3CCCCC3)c(O)c12,-7.7,8.5,.,0.8,13.0,
Cc1nc(SCC(=O)Nc2c(C)nn(C)c2C)c2cnn(-c3ccccc3)c2n1,25.1*,-9.1,.,6.1,-3.9,ASAP1 GAP conf=5.0
CCN(CC)S(=O)(=O)c1cccc(C(=O)NN2Cc3ccccc3C2=N)c1,1.4,-3.1,-1.1,-1.7,-8.8,
COc1cc2c(C#N)c(N3CCOCC3)nc(N)c2c(N)n1,-5.1,-3.6,.,2.9,1.9,
CC1CN(S(=O)(=O)c2ccc(NC(=O)c3cc(-c4ccccc4O)n[nH]3)cc2)CC(C)O1 (stereo unspecified),25.9*,1.0,.,0.2,2.5,ASAP1 GAP conf=21.2
O=C1C=C(N2CCOCC2)c2cccc3cccc1c23,-1.2,-0.1,-8.2,4.5,0.0,
CC(NC(=O)c1ccc(CS(=O)(=O)c2ccc(Cl)cc2)o1)c1ccc2c(c1)OCCO2 (stereo unspecified),27.1*,-2.9,0.4,4.9,2.8,ASAP1 GAP conf=2.7
O=C(O)COc1ccccc1/C=N/NC(=O)Cc1csc(Nc2cccc(C(F)(F)F)c2)n1,36.5*,-10.1,11.5,22.1,2.9,ASAP1 GAP conf=5.8
CC(=O)OCCNc1cc(N2CCN(C)CC2)c2noc3c2c1C(=O)c1ccccc1-3,-10.0,-1.0,-7.7,-9.9,-5.6,
C/C=C(/C)C(=O)O[C@@H]1[C@H](OC(=O)C=C(C)C)c2c(ccc3ccc(=O)oc23)OC1(C)C,26.1*,-18.1,-2.2,-0.8,-1.7,ASAP1 GAP conf=3.0
COc1cc2cc(C(=O)N/N=C/c3ccccc3Cl)[nH]c2cc1OC,27.6*,4.3,0.3,5.6,-0.2,ASAP1 GAP conf=53.4*
O=C(O)COc1ccccc1/C=N/Nc1ccc(S(=O)(=O)Nc2ccc(Cl)cc2)cc1[N+](=O)[O-],4.4,-7.2,24.2,4.4,-3.5,
C=CC[C@@H](CC(=O)N[C@@H](CO)Cc1ccccc1)C(=O)N[C@H](COC(=O)[C@@H](CC=C)Cc1ccc(F)cc1)Cc1c[nH]c2ccccc12,31.9*,-2.6,-1.7,0.9,-1.7,ASAP1 GAP conf=12.3
O=C(Nc1ccc2nsnc2c1)N1CCCCCC1,21.8,4.0,.,14.0,0.6,
Cc1ccc2cc3cc(C(=O)NCCCN4CC(C)CC(C)C4)oc3nc2c1 (stereo unspecified),-4.4,-0.3,-5.6,-3.5,-0.2,
O=[N+]([O-])c1cc(/C=N/Nc2nc3ccccc3[nH]2)c(O)cc1O,16.7,3.4,60.9*,-1.0,-2.5,
COc1ccc(/C=N/NC(=O)c2ccccc2O)cc1Cn1cc([N+](=O)[O-])cn1,-6.7,12.7,1.5,-0.8,-3.2,
Cc1cc(N2CCN(C)CC2)nc2ccc(NC(=O)CCC3CCCC3)cc12,27.8*,0.0,-24.9,23.6,2.2,ASAP1 GAP conf=39.4*
COc1ccc(/C=N/NC(=O)c2cc(-c3ccc4c(c3)OCO4)n[nH]2)cc1OC,26.0*,5.7,0.6,19.7,-0.6,ASAP1 GAP conf=33.7*
COCCN(C(=O)COC(=O)CCC(=O)c1ccc(C)cc1)c1c(N)n(Cc2ccccc2)c(=O)[nH]c1=O,11.2,-10.9,1.1,1.6,-3.8,
C=CCN(c1ccccc1OC)S(=O)(=O)c1cccc(C(=O)OCC(=O)N2CCOCC2)c1,76.5*,-1.8,-1.3,-3.9,-7.1,ASAP1 GAP conf=6.0
Cc1nc2ccccc2c2c1CC(C)S2 (stereo unspecified),-6.8,10.3,-1.0,6.7,1.7,
O=C(Nc1ccccc1)N1CC(=O)N2[C@H](CO)[C@@H](c3ccc(C#CC4CCCCC4)cc3)[C@@H]2C1,.,.,0.9,.,.,
COc1cccc2c1C(=O)C=C(C)C2=O,9.9,0.3,3.3,7.3,-2.7,
Cc1cc(NC(=O)C2CCN(C(=O)c3ccco3)CC2)ccc1Br,29.7*,11.5,3.5,2.9,1.8,ASAP1 GAP conf=1.1
SMILES,ASAP1 inh,TDP2 absorb,CASP6 VEID inh,ARFGAP1 inh,LEDGF integ inh,others
O=C(NCc1ccc(Cl)cc1Cl)C1CCN(S(=O)(=O)c2ccc3c(c2)OCCCO3)CC1,3.8,-14.3,0.3,-1.4,-1.6,
Cc1ccc(-n2ncc3c(=O)n(CC(=O)NC4CCCCC4)cnc32)cc1,-3.0,-4.6,.,-0.9,0.6,
OCC[C@@H]1C[C@H](O)[C@@H](O)[C@@]2(OCc3cc(Cl)ccc32)O1,24.9*,1.8,0.4,5.4,3.6,ASAP1 GAP conf=4.2
COc1cc(/C=C(/C#N)c2ccc(C)cc2)ccc1Oc1ccc([N+](=O)[O-])cn1,17.4,-2.8,0.1,-2.7,-4.5,
O=C1CCn2c1c(O)c1ccccc1c2=O,37.3*,1.7,95.1*,9.3,3.7,ASAP1 GAP conf=15.4
CCOC(=O)c1sc2nc(-c3ccco3)c3c(c2c1N)CC(C)(C)OC3,-12.2,19.9,.,-14.0,41.7*,
CCN(C(=O)c1c(C)noc1C)c1c(N)n(Cc2ccccc2)c(=O)[nH]c1=O,-3.2,3.0,-2.9,2.1,0.6,
O=C(Nc1ccc(F)cc1)N[C@@H]1CC[C@H](CCNC(=O)c2cc(Cl)cc(Cl)c2)O[C@@H]1CO,.,.,3.8,.,.,
Cc1cc(=O)[nH]c(-n2[nH]c(C)cc2=O)n1,-7.7,6.5,.,-5.6,4.3,
CCCN(CCC)S(=O)(=O)c1ccc(C(=O)Nc2c(C)n(C)n(-c3ccccc3)c2=O)cc1,4.8,3.8,-1.8,0.1,-0.6,
CC(=O)c1ccc(N2CCN(C(=O)CCCn3c(=S)[nH]c4cc5c(cc4c3=O)OCO5)CC2)cc1,10.1,-9.5,.,-7.5,4.7,
O=C(NCC1CCCO1)c1cccc(C(=O)NCC2CCCO2)c1 (stereo unspecified),-1.5,2.4,-3.1,-0.7,-0.4,
O=C(N[C@H]1CC[C@H](CCn2cc(-c3ccccn3)nn2)O[C@@H]1CO)c1ccc(F)cc1,.,.,3.7,.,.,
C[C@H]1CN([C@@H](C)CO)C(=O)c2cc(NC(=O)CCC(F)(F)F)ccc2O[C@H]1CN(C)Cc1ccncc1,.,.,2.6,.,.,
Cc1ccc(N(C)S(=O)(=O)c2ccc3[nH]cc(C(=O)NCCCN4CCOCC4)c(=O)c3c2)cc1C,30.1*,1.7,-2.9,-4.6,1.0,ASAP1 GAP conf=4.7
O=C(COc1c(F)c(F)c(C(F)(F)F)c(F)c1F)Nc1ccc(N2CCOCC2)c(Cl)c1,25.0*,-13.8,.,6.1,-5.3,ASAP1 GAP conf=7.2
O=C(COc1ccc(S(=O)(=O)NC2CCCCC2)cc1Cl)NCc1ccc2c(c1)OCO2,9.6,7.0,40.4*,3.6,0.5,
COc1ccccc1NS(=O)(=O)c1cc(NC(=O)/C=C/c2cccs2)ccc1N1CCOCC1,31.6*,1.5,-1.6,19.8,-3.9,ASAP1 GAP conf=17.5
COc1ccc(OC)c(/C=N\Nc2nccs2)c1,-15.1,2.7,1.3,1.9,-1.5,
O=C1NC(=Nc2ccc(Cl)cc2)SC1Cc1cc(Cl)ccc1Cl (stereo unspecified),13.1,-9.9,.,-9.8,-0.2,
COc1ccc(-c2csc(NC(=O)c3ccccc3NS(=O)(=O)c3ccc(F)c(F)c3)n2)cc1,28.6*,-4.4,4.4,9.7,-2.8,ASAP1 GAP conf=23.7
C[C@H](CO)N1C[C@H](C)[C@H](CN(C)Cc2ccc3c(c2)OCO3)Oc2ccc(NC(=O)Nc3ccc4c(c3)OCO4)cc2C1=O,.,.,-3.2,.,.,
